Assays:
L1210 [1] = test: (§1) Inhibition of L1210 (murine leukemia) cell growth in vitro.; type: functional, Mus musculus
Summary of the method: (§2)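 Murine L1210 leukemia cells seeded at 1000 cells/well in RPMI-1640 containing 5% fetal calf serum and 0.5% DMSO, exposed to nine 2-fold serial dilutions for 3 days. Growth was read by MTT (4 h), with formazan dissolved in DMSO and measured spectrophotometrically. IC50 comes from semilog concentration plots of the mean of four assessments per dilution versus control growth.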

L1210 [2] = test: Inhibition of murine L1210 cell line tissue culture growth; type: functional, cell-based; conditions: Mus musculus; summary of the method: as §2
GC3/MTK- [3] = test: (§3) Inhibitory activity of compound against growth of thymidine kinase-deficient human adenocarcinoma cell line (GC3/M TK-) in tissue culture; type: functional
Summary of the method: (§4)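 MTT colorimetric growth assay in the thymidine kinase-deficient human adenocarcinoma line. Seeded at 10 000 cells/well in RPMI-1640 with 10% fetal calf serum and 0.5% DMSO. Nine 2-fold serial dilutions of compound, 5 day incubation, then 4 h MTT. Formazan dissolved in DMSO and read spectrophotometrically. IC50 taken from semilog plots of the mean of four growth assessments per dilution, relative to control cultures.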

GC3/MTK- [4] = test: Inhibition of GC3/M TK- (human adenocarcinoma) cell growth in vitro.; type: functional, cell-based
Summary of the method: (§5)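 Thymidine kinase-deficient human adenocarcinoma GC3/M TK- cells seeded at 10 000 cells/well in RPMI-1640 with 10% fetal calf serum and 0.5% DMSO. Compound given as nine 2-fold serial dilutions over a 5 day incubation, then 4 h MTT and spectrophotometric formazan read after DMSO dissolution. IC50 from semilog plots of the mean of four growth assessments relative to control cultures.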

CCRF-CEM [5] = test: Inhibitory activity of compound against growth of human leukemias (CCRF-CEM) cell line in tissue culture; type: functional
Summary of the method: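 CCRF-CEM human leukemia cells seeded at 10 000 cells/well in RPMI-1640 with 5% fetal calf serum and 0.5% DMSO. Exposed to nine 2-fold serial dilutions for 5 days, followed by 4 h with MTT. Formazan dissolved in DMSO and measured spectrophotometrically. IC50 read from semilog plots of the mean of four growth assessments per dilution versus control growth.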

CCRF-CEM [6] = test: (§6) Inhibition of CCRF-CEM (human leukemia) cell growth in vitro.; type: functional, cell-based
Summary of the method: (§7)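 MTT colorimetric growth assay (modified Mosmann) in CCRF-CEM human leukemia cells seeded at 10 000 cells/well in RPMI-1640 with 5% fetal calf serum and 0.5% DMSO. Nine 2-fold serial dilutions of compound, 5 day incubation, then 4 h MTT and formazan dissolved in DMSO for spectrophotometric reading. IC50 taken from semilog plots of the mean of four growth assessments per dilution relative to control cultures.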

[7] = biological target: Thymidylate synthase (Escherichia coli) (UniProt C3SWJ7)
CCRF-CEM [8] = test: Activity for growth inhibition in tissue culture of human leukemias (CCRF-CEM). value in parenthesis indicates % inhibition.; type: functional, cell-based
GC3/MTK- [9] = test: as §3; type: functional; parameters: concentration or dose not given beside the values; summary of the method: as §4
CCRF-CEM [10] = test: as §6; type: functional; parameters: concentration or dose not given beside the values; summary of the method: as §7
[11] = biological target: Thymidylate synthase (Homo sapiens) (UniProt P04818)
[12] = biological target: Thymidylate synthase (Escherichia coli) (UniProt C3SWJ7); remark: listed apart in the source
[13] = biological target: Thymidylate synthase (Homo sapiens) (UniProt P04818); remark: listed apart in the source
CCRF-CEM [14] = test: Activity for growth inhibition in tissue culture of human leukemias( CCRF-CEM); type: functional, cell-based; summary of the method: as §7
L1210 [15] = test: as §1; type: functional, Mus musculus; parameters: concentration or dose not given beside the values; summary of the method: as §2
GC3/MTK- [16] = test: Inhibition of GC3/M TK- (human adenocarcinoma) cell growth in vitro; Insoluble.; type: functional, cell-based; summary of the method: as §5
CCRF-CEM [17] = test: Activity for growth inhibition in tissue culture of human leukemias (CCRF-CEM); Insoluble.; type: functional, cell-based; summary of the method: as §7
L1210 [18] = test: Activity for growth inhibition in tissue culture of murine (L1210); Insoluble; type: functional, cell-based, Mus musculus; summary of the method: as §2
CCRF-CEM [19] = test: Inhibitory activity of compound against growth of human leukemias (CCRF-CEM) in tissue culture; type: functional; summary of the method: as §7

Chain of Thymidylate synthase (Escherichia coli) (C3SWJ7 1-264): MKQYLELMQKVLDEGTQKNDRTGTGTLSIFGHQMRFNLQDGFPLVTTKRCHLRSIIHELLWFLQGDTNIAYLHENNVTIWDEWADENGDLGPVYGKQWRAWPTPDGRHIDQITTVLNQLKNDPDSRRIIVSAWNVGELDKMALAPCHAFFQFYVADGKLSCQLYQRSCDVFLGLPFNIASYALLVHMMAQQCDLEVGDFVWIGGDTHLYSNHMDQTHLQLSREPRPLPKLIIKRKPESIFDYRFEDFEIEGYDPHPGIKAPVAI
Chain of Thymidylate synthase (Homo sapiens) (P04818 2-313 limits assumed): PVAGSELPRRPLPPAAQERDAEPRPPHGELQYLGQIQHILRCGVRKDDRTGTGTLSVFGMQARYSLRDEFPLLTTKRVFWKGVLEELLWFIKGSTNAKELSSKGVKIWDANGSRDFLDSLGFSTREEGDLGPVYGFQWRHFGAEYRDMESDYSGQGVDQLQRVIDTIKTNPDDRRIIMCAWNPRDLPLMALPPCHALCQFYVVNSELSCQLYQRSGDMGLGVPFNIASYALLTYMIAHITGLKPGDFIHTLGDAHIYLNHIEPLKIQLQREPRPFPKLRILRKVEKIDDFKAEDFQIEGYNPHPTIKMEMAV

Structure (SMILES)	IC50 (L1210 [2]) [µM]	IC50 (CCRF-CEM [6]) [µM]	Kii [7] [µM]	IC50 (CCRF-CEM [8]) [µM]	Kii [11] [µM]	Kis [12] [µM]	Kis [13] [µM]	IC50 (CCRF-CEM [14]) [µM]	IC50 (CCRF-CEM [17])	IC50 (L1210 [18])	Inhibition (L1210 [1]) [%]	Inhibition (GC3/MTK- [3]) [%]	IC50 (GC3/MTK- [4]) [µM]	Inhibition (CCRF-CEM [5]) [%]	Inhibition (GC3/MTK- [9]) [%]	Inhibition (CCRF-CEM [10]) [%]	Inhibition (L1210 [15]) [%]	IC50 (GC3/MTK- [16])	Inhibition (CCRF-CEM [19]) [%]
C#CCN(Cc1ccc2nc(C)nc(O)c2c1)c1cccc(C(F)(F)F)c1	> 2.2	> 4.3									35	25	> 4.3	41					
C#CCN(Cc1ccc2nc(C)nc(O)c2c1)c1ccc(Cl)cc1	> 4		3.7		0.77	0.85	0.36	> 4								20	25		
C#CCN(Cc1ccc2nc(C)nc(O)c2c1)c1ccc(S(N)(=O)=O)c(C(F)(F)F)c1			0.061		0.07	0.024	0.036		Insoluble	Insoluble								Insoluble	
C#CCN(Cc1ccc2nc(C)nc(O)c2c1)c1ccc(C#N)c(Cl)c1	4.5	> 6.7	0.1		0.079	0.035	0.037					25	6.7	10					

Now from value to compound, other results behind:

IC50 (L1210 [2]) [µM]	IC50 (CCRF-CEM [6]) [µM]	Kii [7] [µM]	IC50 (CCRF-CEM [8]) [µM]	Kii [11] [µM]	Kis [12] [µM]	Kis [13] [µM]	IC50 (CCRF-CEM [14]) [µM]	IC50 (CCRF-CEM [17])	IC50 (L1210 [18])	Structure (SMILES)	Inhibition (L1210 [1]) [%]	Inhibition (GC3/MTK- [3]) [%]	IC50 (GC3/MTK- [4]) [µM]	Inhibition (CCRF-CEM [5]) [%]	Inhibition (GC3/MTK- [9]) [%]	Inhibition (CCRF-CEM [10]) [%]	Inhibition (L1210 [15]) [%]	IC50 (GC3/MTK- [16])	Inhibition (CCRF-CEM [19]) [%]
48		5.1	> 54	1.2	1.7	0.62				C#CCN(Cc1ccc2nc(C)nc(O)c2c1)c1cccc(CO)c1			> 54		22	30			
> 10	> 10	0.28		0.19	0.13	0.083				C#CCN(Cc1ccc2nc(C)nc(O)c2c1)c1ccc(S(=O)(=O)N2CCN(C)CC2)cc1			> 10		17		27		24
